# B1: tRNA (parent)
# chain: GUUCCGUUGGCGUAAUGGUAACGCGUCUCCCUCCUAAGGAGAAGACUGCGGGUUCGAGUCCCGUACGGAACG
# Variants of: B1
# Experiment: yeast fitness, log relative to wild type (ln ratio); higher = fitter; tRNA-Arg(CCU), competitive growth, 37 C, 1 M NaCl
# Summary of the method: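 Variants were counted by 125 bp paired-end Illumina sequencing after pools of a combinatorial tRNA-Arg(CCU) library, held on a HIS3 centromeric plasmid in BY4742 lacking the chromosomal gene, grew ~6.5 generations (~26.5 h) in SC-HIS 1M NaCl at 37 °C. Each genotype's fitness is the natural log of its generations relative to the wild type's. Generations were OD-scaled log2 output/input frequencies, inverse-variance weighted over replicates.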
row,Variant,yeast fitness (ln)
1,U2G G6A A69G C71U,-0.113
2,G1A U2G G6A C27U A43C C46U A69G A70U C71U,-0.443
3,G1A U2G G6A C27U C46U A70U C71U,-0.15
4,U2C G6U A43C C46U A69G A70G C71U,-0.149
5,G1A G6U C27U A43C C46U C66A A69G C71U,-0.671
6,U2C G6A C27U C46U,-0.0382
7,U2C G6A A43C C46U C71U,-0.0721
8,U2C G6U C27U A43C C66U A69G A70G C71U,-0.347
9,U2C G6U A43C C66A A70G C71U,-0.0145
10,G1A U2G G6U C27U A43C A70G C71U,-0.588
11,G1A G6U C27U A43C C46U C66U,-0.475
12,U2C C66U A70U C71U,-0.152
13,U2G G6A C46U C66A A70G,-0.056
14,U2C C27U A43C A70G,-0.0248
15,U2C G6A A43C C66U A70U C71U,-0.305
16,G1A A43C C66U A70U C71U,-0.25
17,G1A G6A C27U C46U A69G A70U,-0.24
18,U2C G6A C27U A43C C66U A69G A70G,-0.0511
19,A43C C66U A69G A70G C71U,-0.22
20,U2C G6U C27U A43C A70U,-0.2
21,U2G G6A C27U A43C A69G A70U C71U,-0.502

row,Variant,yeast fitness (ln)
1,G1A U2C G6A C46U A70U C71U,-0.00949
2,G1A U2G G6A C46U A70G C71U,-0.245
3,U2G G6U A43C C46U C66U A70U,-0.263
4,G6A C46U A69G A70G C71U,-0.146
5,G1A U2G C27U C46U C66A A69G A70U,-0.191
6,G1A U2G G6U A43C C46U C66A A69G A70U C71U,-0.314
7,G6A A69G C71U,-0.134
8,G1A U2C G6A C27U C46U A70G,-0.0476
9,G1A C27U A70G,-0.163
10,U2G C27U A43C C66A,-0.171
11,G6A A43C C46U C66U A70G,-0.0403
12,U2G A43C C46U C66U A69G C71U,-0.279
13,G1A U2G C27U A43C C46U C66A A69G A70U C71U,-0.456
14,G1A U2G A43C C66A A69G A70G C71U,-0.329
15,U2C G6U A43C C46U C66U A70U C71U,-0.254
16,U2G G6A C27U A43C C46U C66A A69G C71U,-0.283
17,U2C G6U C66U A69G A70U C71U,-0.468
18,C27U C46U C66A A69G C71U,-0.262
19,U2G G6A C27U C66A A70U C71U,-0.244
20,G1A G6U C27U A43C C66A A70G,-0.33
21,G6U C27U A43C C46U C66U A70U C71U,-0.467

row,Variant,yeast fitness (ln)
1,C27U C46U C66U A69G A70U,-0.104
2,U2G G6U A43C C46U C66U A70G C71U,-0.241
3,G6A C27U A43C C66U A69G A70U,-0.452
4,C27U C46U C66A A70G C71U,-0.129
5,G1A U2C C27U A69G A70G,-0.209
6,G1A U2G G6U C46U C66U A69G C71U,-0.466
7,G6U C27U A43C C66U A69G A70U C71U,-0.341
8,G1A U2G G6A C66U A70U C71U,-0.0116
9,U2C G6U A43C C46U C66A,-0.0972
10,G1A U2C C46U C66U A69G A70G,-0.127
11,U2G G6A C71U,-0.0566
12,G1A C27U A43C C46U A69G A70U C71U,-0.366
13,U2G C27U A43C C46U C66A A69G A70G,-0.21
14,G1A A43C C66U,-0.172
15,G1A U2C G6A A43C C66U A70G,-0.12
16,U2G C27U A43C C66U A70U,-0.205
17,G1A U2C G6U C27U C46U A70U C71U,-0.13
18,G1A U2G G6A C66A A69G A70G C71U,-0.257
19,G1A C27U C46U A69G C71U,-0.047
20,U2G G6U C27U C66A,-0.0883
21,U2G G6A C27U A43C C66U A69G A70U C71U,-0.434

row,Variant,yeast fitness (ln)
1,G1A A43C C46U C66U A69G A70U,-0.259
2,G1A A70U,-0.044
3,U2C C27U A43C,-0.0586
4,U2C G6A C27U A43C C46U C66U A70U C71U,-0.225
5,U2C G6U C27U A43C C46U A70G,-0.204
6,G1A U2G G6A A43C C46U C66U A69G A70U,-0.306
7,G1A U2C A43C C66U A70U C71U,-0.281
8,G6A A43C C46U C66A A70G,-0.144
9,U2C G6A A43C C66U A69G A70G,-0.0192
10,G1A U2G C66A,-0.0852
11,C27U A43C C66A A69G A70U C71U,-0.513
12,G1A U2C A43C C46U C66A A69G A70G C71U,-0.0434
13,G1A G6U C46U C71U,-0.183
14,G1A U2G C46U C71U,-0.25
15,G6U A43C C46U C66U A70G C71U,-0.295
16,G1A U2G G6A C27U A43C C66U A70G,-0.337
17,G6A C46U A70U C71U,-0.15
18,G1A G6A C27U A43C C46U A69G A70G,-0.265
19,G1A G6A C27U C46U A69G A70U C71U,-0.36
20,U2C C46U C66U A69G,-0.224
21,G6U C66A A70U C71U,-0.412
